Measured values reported in ChEMBL document CHEMBL1152730, “Non-peptidic substrate-mimetic inhibitors of Akt as potential anti-cancer agents” (Bioorg Med Chem, 2009).
pIC50: −log10 of the molar value. Numbered stars: 1 amine (or outer) side, 2 acyl side, 3 side chain; on linkers, the order of the positions; unused ones are H or OH. Square brackets hold non-standard residues; d marks the D form. Peptide text beside a SMILES is read from it. * marks the point of attachment. X2 = O=C(c1ccc(N[*:1])cc1-c1cccc2ccccc12)[*:2]; X1 = O=C(c1ccc(N[*:1])c(-c2ccccc2)c1)[*:2]; X3 = O=C(c1ccc(N[*:1])cc1-c1ccccc1)[*:2]; X4 = Cc1cc(C(=O)[*:2])ccc1N[*:1]; NHBn = c1ccc(CN*)cc1

Molecular target: RAC-alpha serine/threonine-protein kinase (Homo sapiens, UniProt P31749)
Sequence (P31749 whole entry): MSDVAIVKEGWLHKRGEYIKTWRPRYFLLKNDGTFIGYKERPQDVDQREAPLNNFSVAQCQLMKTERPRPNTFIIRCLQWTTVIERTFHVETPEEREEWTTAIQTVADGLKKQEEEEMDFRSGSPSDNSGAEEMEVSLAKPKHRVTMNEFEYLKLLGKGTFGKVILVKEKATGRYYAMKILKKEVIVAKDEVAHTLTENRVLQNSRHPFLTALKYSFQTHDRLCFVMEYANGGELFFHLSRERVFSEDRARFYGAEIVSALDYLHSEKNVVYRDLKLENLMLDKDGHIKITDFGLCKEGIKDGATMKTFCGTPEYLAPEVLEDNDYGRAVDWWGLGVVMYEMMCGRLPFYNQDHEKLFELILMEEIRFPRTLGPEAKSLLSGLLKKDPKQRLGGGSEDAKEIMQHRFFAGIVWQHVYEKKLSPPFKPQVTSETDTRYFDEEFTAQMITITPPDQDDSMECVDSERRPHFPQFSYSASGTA
Assay: Inhibition of Akt1 by fluorescence polarization assay
Procedure, shortened: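 Substrate 100 nM 5FAM-labelled GSK3-derived peptide, ATP 5 μM, inhibitor added from DMSO stock. Incubated 1 h at room temperature, then quenched with IMAP binding solution. Phosphorylation read by fluorescence polarization; IC50 determined.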

Row | SMILES | pIC50
1 | N#Cc1ccc(CN(Cc2ccc(C#N)cc2)c2ccc(NC(=O)c3ccc(NCCNC(=N)N)c(-c4ccc5ccccc5c4)c3)cc2)cc1 | 4.77
2 | CC(=O)NCC(=O)N[C@@H](CCCNC(=N)N)C(=O)N1CCC[C@H]1C(=O)N[C@@H](CCCNC(=N)N)C(=O)Nc1ccc(C(=O)N[C@H](C(=O)N[C@@H](Cc2ccccc2)C(=O)NCc2ccccc2)C(C)C)c(-c2cccc3ccccc23)c1 (Ac-GRPR[X2]VF-NHBn) | 4.11
3 | N=C(N)NCCNc1ccc(C(=O)Nc2ccc(N(Cc3ccc(-c4ccccc4)cc3)Cc3ccc(-c4ccccc4)cc3)cc2)cc1-c1ccccc1 | 4.08
4 | CC(C)c1ccc(CN(Cc2ccc(C(C)C)cc2)c2ccc(NC(=O)c3ccc(NCCNC(=N)N)c(-c4ccccc4)c3)cc2)cc1 | 4.55
5 | CC(C)c1ccc(CN(Cc2ccc(C(C)C)cc2)c2ccc(NC(=O)c3ccc(NC(=O)CNC(=N)N)c(-c4ccc5ccccc5c4)c3)cc2)cc1 | 4.77
6 | N#Cc1ccc(CN(Cc2ccc(C#N)cc2)c2ccc(NC(=O)c3ccc(NCCNC(=N)N)c(-c4ccccc4)c3)cc2)cc1 | 4.72
7 | Cc1ccc(CN(Cc2ccc(C)cc2)c2ccc(NC(=O)c3ccc(NCCNC(=N)N)c(-c4ccccc4)c3)cc2)cc1 | 3.67
8 | N=C(N)NCCNc1ccc(C(=O)Nc2ccc(N(Cc3ccccc3)Cc3ccccc3)cc2)cc1 | 4.02
9 | CC(C)c1ccc(-c2cc(C(=O)Nc3ccc(N(Cc4ccccc4)Cc4ccccc4)cc3)ccc2NCCNC(=N)N)cc1 | 4.28
10 | N=C(N)NCCNc1ccc(C(=O)Nc2ccc(N(Cc3ccc(F)cc3)Cc3ccc(F)cc3)cc2)cc1-c1ccccc1 | 4.26
11 | CC(C)c1ccc(CN(Cc2ccc(C(C)C)cc2)c2ccc(NC(=O)c3ccc(NCCNC(=N)N)c(-c4ccc5ccccc5c4)c3)cc2)cc1 | 4.42
12 | Cc1cccc(CN(Cc2cccc(C)c2)c2ccc(NC(=O)c3ccc(NCCNC(=N)N)c(-c4ccccc4)c3)cc2)c1 | 3.82
13 | COC(=O)c1ccc(-c2cc(C(=O)Nc3ccc(N(Cc4ccccc4)Cc4ccccc4)cc3)ccc2NCCNC(=N)N)cc1 | 3.80
14 | NC(N)=NCC(=O)Nc1ccc(-c2cc3cc(N(Cc4ccccc4)Cc4ccccc4)ccc3[nH]2)cc1 | 3.90
15 | N=C(N)NCCNc1ccc(C(=O)Nc2ccc(N(Cc3ccc4ccccc4c3)Cc3ccc4ccccc4c3)cc2)cc1-c1ccccc1 | 4.64
16 | N=C(N)NCCNc1ccc(C(=O)Nc2ccc(N(Cc3ccccc3)Cc3ccccc3)cc2)cc1-c1ccc2ccccc2c1 | 4.36
17 | N#Cc1ccc(CN(Cc2ccc(C#N)cc2)c2ccc(NC(=O)c3ccc(NC(=O)CNC(=N)N)c(-c4ccc5ccccc5c4)c3)cc2)cc1 | 4.92
18 | N=C(N)NCCNc1ccc(C(=O)Nc2ccc(N(Cc3ccccc3)Cc3ccccc3)cc2)cc1-c1ccc(-c2ccccc2)cc1 | 4.08
19 | N#Cc1ccc(-c2cc(C(=O)Nc3ccc(N(Cc4ccccc4)Cc4ccccc4)cc3)ccc2NCCNC(=N)N)cc1 | 4.11
20 | N#Cc1ccc(CN(Cc2ccc(C#N)cc2)c2ccc3[nH]c(-c4ccc(NC(=O)CN=C(N)N)cc4)cc3c2)cc1 | 4.49
21 | N=C(N)NCCNc1ccc(C(=O)Nc2ccc(N(Cc3cccc4ccccc34)Cc3cccc4ccccc34)cc2)cc1-c1ccccc1 | 4.37

The remaining lines, values ahead:

Row | pIC50 | SMILES
22 | 4.08 | N=C(N)NCCNc1ccc(C(=O)Nc2ccc(N(Cc3ccccc3)Cc3ccccc3)cc2)cc1-c1ccccc1
23 | 3.76 | CC(=O)N[C@@H](CCCNC(=N)N)C(=O)Nc1ccc(C(=O)N[C@H](C(=O)N[C@@H](Cc2ccccc2)C(=O)NCc2ccccc2)C(C)C)c(-c2ccccc2)c1
24 | 3.54 | CC(=O)N[C@@H](CCCNC(=N)N)C(=O)Nc1ccc(C(=O)N[C@H](C(=O)N[C@@H](Cc2ccccc2)C(=O)NCc2ccccc2)C(C)C)cc1-c1ccccc1
25 | < 3.30 | CC(=O)NCC(=O)N[C@@H](CCCNC(=N)N)C(=O)N1CCC[C@H]1C(=O)N[C@@H](CCCNC(=N)N)C(=O)Nc1ccc(C(=O)N[C@H](C(=O)N[C@@H](Cc2ccccc2)C(=O)NCc2ccccc2)C(C)C)cc1-c1ccccc1 (Ac-GRPR[X1]VF-NHBn)
26 | 3.95 | CC(=O)N[C@@H](CCCNC(=N)N)C(=O)Nc1ccc(C(=O)Nc2ccc3c(=O)n(Cc4ccccc4)c(=O)n(Cc4ccccc4)c3c2)cc1
27 | 4.80 | CC(=O)NCC(=O)N[C@@H](CCCNC(=N)N)C(=O)N1CCC[C@H]1C(=O)N[C@@H](CCCNC(=N)N)C(=O)Nc1ccc(C(=O)N[C@H](C(=O)N[C@@H](Cc2ccccc2)C(=O)NCc2ccccc2)C(C)C)c(-c2ccccc2)c1 (Ac-GRPR[X3]VF-NHBn)
28 | 4.30 | CC(=O)NCC(=O)N[C@@H](CCCNC(=N)N)C(=O)N1CCC[C@H]1C(=O)N[C@@H](CCCNC(=N)N)C(=O)Nc1ccc(C(=O)N[C@H](C(=O)N[C@@H](Cc2ccccc2)C(=O)NCc2ccccc2)C(C)C)cc1C (Ac-GRPR[X4]VF-NHBn)
29 | 3.60 | CC(=O)Nc1ccc(-c2cc(C(=O)Nc3ccc(N(Cc4ccccc4)Cc4ccccc4)cc3)ccc2NCCNC(=N)N)cc1
30 | 3.63 | CC(=O)N[C@@H](CCCNC(=N)N)C(=O)Nc1ccc(C(=O)Nc2ccc3c(c2)c(=O)n(Cc2ccccc2)c(=O)n3Cc2ccccc2)cc1
